In ChEMBL document CHEMBL2086300, “Synthesis and biological evaluation of imidazo[4,5-b]pyridine and 4-heteroaryl-pyrimidine derivatives as anti-cancer agents” (Eur J Med Chem, 2012):
Activity calls are given as the source filed them. The rule behind the calls is not given here.

Legend:
HCT-116 [1] = assay: Antiproliferative activity against human HCT116 cells after 72 hrs by MTT assay; type: functional; details: HCT-116, 72 h
Outline: (§1)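 HCT-116 and MCF-7 cells kept in RPMI-1640 plus 10% FBS. Cells exposed to compound for 72 h and read by MTT. GI50 obtained by non-linear regression.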

MCF7 = assay: Antiproliferative activity against human MCF7 cells after 72 hrs by MTT assay; type: functional; details: MCF7, 72 h; outline: as §1
[2] = molecular target: Cyclin-dependent kinase 7/ cyclin H (Homo sapiens, UniProt P50613); assay: Inhibition of CDK7/cyclin-H by radiometric assay; type: protein-complex assay
Cyclin-dependent kinase 7/ cyclin H, sequence (P51946 whole entry): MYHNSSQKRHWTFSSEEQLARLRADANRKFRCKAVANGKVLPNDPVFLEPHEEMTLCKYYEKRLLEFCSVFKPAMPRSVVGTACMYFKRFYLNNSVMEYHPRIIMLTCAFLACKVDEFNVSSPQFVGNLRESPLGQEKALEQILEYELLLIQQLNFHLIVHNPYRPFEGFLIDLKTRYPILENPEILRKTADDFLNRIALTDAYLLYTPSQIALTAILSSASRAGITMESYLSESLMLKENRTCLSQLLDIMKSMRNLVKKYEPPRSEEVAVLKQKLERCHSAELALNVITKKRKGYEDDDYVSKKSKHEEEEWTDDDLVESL
Cyclin-dependent kinase 7/ cyclin H, sequence (P50613 whole entry): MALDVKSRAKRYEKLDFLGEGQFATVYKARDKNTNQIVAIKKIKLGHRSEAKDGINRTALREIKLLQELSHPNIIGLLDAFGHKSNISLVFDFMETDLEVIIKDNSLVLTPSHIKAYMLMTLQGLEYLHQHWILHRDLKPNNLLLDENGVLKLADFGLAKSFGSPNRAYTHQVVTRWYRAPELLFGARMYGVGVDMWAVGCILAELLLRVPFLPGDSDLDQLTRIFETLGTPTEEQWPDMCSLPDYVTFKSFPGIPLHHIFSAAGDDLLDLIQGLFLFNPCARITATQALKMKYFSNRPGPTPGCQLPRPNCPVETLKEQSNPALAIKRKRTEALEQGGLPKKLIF
Outline: (§2)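 Radiometric kinase assay run as an outsourced profiling service. IC50 taken from 10-point dose-response curves. Apparent Ki calculated from IC50 and the kinase-specific Km(ATP). Data are means of two replicates.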

CDK9/cyclin T1 = CDK9/cyclin T1 (Homo sapiens, UniProt P50750); assay: Inhibition of CDK9/cyclin-T1 by radiometric assay; type: protein-complex assay; outline: as §2
CDK9/cyclin T1, sequence (O60563 whole entry): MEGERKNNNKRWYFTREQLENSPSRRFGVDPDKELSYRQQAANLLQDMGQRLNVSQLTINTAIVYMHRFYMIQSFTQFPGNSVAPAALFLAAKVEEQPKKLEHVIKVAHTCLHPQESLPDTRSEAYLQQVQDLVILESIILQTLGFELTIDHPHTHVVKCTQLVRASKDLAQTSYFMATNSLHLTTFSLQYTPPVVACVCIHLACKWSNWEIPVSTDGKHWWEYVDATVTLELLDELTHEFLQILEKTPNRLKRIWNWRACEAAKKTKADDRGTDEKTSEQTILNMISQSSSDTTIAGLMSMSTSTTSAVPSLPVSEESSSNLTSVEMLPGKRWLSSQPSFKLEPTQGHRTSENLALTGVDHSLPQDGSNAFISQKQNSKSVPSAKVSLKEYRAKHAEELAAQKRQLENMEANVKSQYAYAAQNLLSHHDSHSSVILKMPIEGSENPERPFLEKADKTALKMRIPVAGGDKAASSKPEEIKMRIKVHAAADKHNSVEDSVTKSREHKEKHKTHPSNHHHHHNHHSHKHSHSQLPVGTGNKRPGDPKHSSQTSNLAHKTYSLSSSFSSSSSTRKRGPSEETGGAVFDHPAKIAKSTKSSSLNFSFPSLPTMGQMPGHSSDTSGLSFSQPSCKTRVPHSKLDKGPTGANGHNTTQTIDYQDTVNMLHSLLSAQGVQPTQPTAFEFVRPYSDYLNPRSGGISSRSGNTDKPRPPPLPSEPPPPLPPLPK
CDK9/cyclin T1, sequence (P50750 whole entry): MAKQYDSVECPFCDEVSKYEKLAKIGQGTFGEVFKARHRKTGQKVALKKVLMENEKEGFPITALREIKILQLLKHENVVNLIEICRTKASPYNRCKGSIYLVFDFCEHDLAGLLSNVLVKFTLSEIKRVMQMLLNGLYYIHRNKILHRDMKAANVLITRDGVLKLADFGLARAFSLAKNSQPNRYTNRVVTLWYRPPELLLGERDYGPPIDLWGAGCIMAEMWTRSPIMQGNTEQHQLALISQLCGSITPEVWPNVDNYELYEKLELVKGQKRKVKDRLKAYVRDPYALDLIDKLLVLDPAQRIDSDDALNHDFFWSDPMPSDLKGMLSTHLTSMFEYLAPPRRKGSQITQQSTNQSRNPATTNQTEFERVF

[3] = molecular target: Cyclin-dependent kinase 1/cyclin B1 (Homo sapiens, UniProt P06493); assay: Inhibition of CDK1/cyclin B by radiometric assay; type: protein-complex assay; outline: as §2
Cyclin-dependent kinase 1/cyclin B1, sequence (P06493 whole entry): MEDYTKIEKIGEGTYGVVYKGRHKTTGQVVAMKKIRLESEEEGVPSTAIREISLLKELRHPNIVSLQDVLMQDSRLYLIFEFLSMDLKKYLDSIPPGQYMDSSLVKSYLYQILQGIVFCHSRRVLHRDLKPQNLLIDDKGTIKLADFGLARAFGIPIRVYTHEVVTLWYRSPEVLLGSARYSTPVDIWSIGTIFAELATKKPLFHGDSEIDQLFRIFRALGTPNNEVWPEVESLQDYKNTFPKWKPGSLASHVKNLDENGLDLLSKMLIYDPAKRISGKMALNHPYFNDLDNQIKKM
Cyclin-dependent kinase 1/cyclin B1, sequence (P14635 whole entry, further chain): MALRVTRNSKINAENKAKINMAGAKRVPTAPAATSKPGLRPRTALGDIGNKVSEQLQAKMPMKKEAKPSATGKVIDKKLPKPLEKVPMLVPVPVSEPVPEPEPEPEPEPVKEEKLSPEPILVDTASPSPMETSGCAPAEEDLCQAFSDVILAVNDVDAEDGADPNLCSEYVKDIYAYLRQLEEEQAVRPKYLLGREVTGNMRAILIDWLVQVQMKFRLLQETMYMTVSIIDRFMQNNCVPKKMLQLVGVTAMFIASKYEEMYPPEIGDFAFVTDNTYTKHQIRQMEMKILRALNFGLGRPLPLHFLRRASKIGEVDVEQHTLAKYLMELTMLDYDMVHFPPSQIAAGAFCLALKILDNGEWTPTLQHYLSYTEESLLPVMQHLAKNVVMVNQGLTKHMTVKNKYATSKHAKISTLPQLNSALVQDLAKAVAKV

HCT-116 [4] = assay: Cell cycle arrest in human HCT116 cells at 5 times GI50 after 24 hrs by propidium iodide staining based flow cytometry; type: functional
Outline: (§3)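 HCT-116 cells treated for 24 h at GI50, 5 × GI50 or 10 × GI50 multiples. Cells fixed and stained with propidium iodide, then DNA content read by flow cytometry. Pre-G1 fraction taken as the dead-cell population.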

HCT-116 [5] = assay: Induction of apoptosis in human HCT116 cells assessed as down-regulation of Mcl-1 level at 5 to 50 uM after 24 hrs Western blot analysis; type: functional, cell-based
Outline: (§4)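 HCT-116 cells cultured with 5, 25 or 50 µM for 24 h. Lysates analysed by western blot, with β-actin as internal control.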

HCT-116 [6] = assay: Induction of apoptosis in human HCT116 cells assessed as induction of PARP cleavage at 5 to 50 uM after 24 hrs Western blot analysis; type: functional, cell-based; outline: as §4
[7] = molecular target: Cyclin-dependent kinase 7/ cyclin H (Homo sapiens) (UniProt P51946+P50613); assay: Inhibition of CDK7/cyclin-H in human HCT116 cells assessed as RNAPII CTD phosphorylation at Ser-5 at 5 to 50 uM after 24 hrs by Western blotting analysis; type: cell-based; details: HCT-116; outline: as §4
HCT-116 [8] = assay: Cell cycle arrest in human HCT116 cells assessed as accumulation at pre-G1 phase at 10 times GI50 after 24 hrs by propidium iodide staining based flow cytometry; type: functional; outline: as §3
HCT-116 [9] = assay: Induction of apoptosis in human HCT116 cells assessed as increase of caspase-3/7 activity at GI50 after 24 hrs; type: functional, cell-based
[10] = molecular target: CDK9/cyclin T1 (Homo sapiens) (UniProt O60563+P50750); assay: Inhibition of CDK9/cyclin-T1 in human HCT116 cells assessed as RNAPII CTD phosphorylation at Ser-2 at 5 to 50 uM after 24 hrs by Western blotting analysis; type: cell-based; details: HCT-116; outline: as §4
HCT-116 [11] = assay: Cell cycle arrest in human HCT116 cells at GI50 after 24 hrs by propidium iodide staining based flow cytometry; type: functional; outline: as §3
HCT-116 [12] = assay: Induction of apoptosis in human HCT116 cells assessed as increase of caspase-3/7 activity at 5 to 10 times GI50 after 24 hrs; type: functional, cell-based
[13] = Selectivity ratio of Ki for CDK1/cyclin B to Ki for CDK9/cyclin-T1
Outline: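 Ratio of apparent Ki values for CDK1/cyclin B and CDK9/cyclin-T1. Each Ki comes from a radiometric assay, converted from 10-point-curve IC50 using Km(ATP), mean of two replicates.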

SMILES | GI50 (HCT-116 [1]) | GI50 (MCF7) | further results
c1ccc(Cn2c(Nc3ccccc3)nc3cccnc32)cc1 | 60.2 µM | 51.8 µM | –
CCn1nc(-c2ccnc(Nc3cccc(S(N)(=O)=O)c3)n2)c2ccccc21 | 9.01 µM | 7.26 µM | Ki [2]: > 5 µM; Ki (CDK9/cyclin T1): 0.154 µM; Ki [3]: 0.471 µM
Cn1nc(-c2ccnc(Nc3ccc(Cl)cc3)n2)c2ccccc21 | 8.73 µM | 7.83 µM | –
Clc1ccc(Nc2nc3ncccc3n2Cc2ccccc2)cc1 | 59.5 µM | 48 µM | –
Cc1ccc(Nc2nccc(-c3nn(C)c4ccccc34)n2)cc1 | 8.64 µM | 6.1 µM | –
CCn1nc(-c2ccnc(Nc3ccc(S(N)(=O)=O)cc3)n2)c2ccccc21 | 2.05 µM | 2.28 µM | Ki [2]: > 5 µM; Ki (CDK9/cyclin T1): 0.253 µM; Ki [3]: 0.055 µM
NS(=O)(=O)c1ccc(Nc2nccc(-c3nn(Cc4cccnc4)c4ccccc34)n2)cc1 | 5.13 µM | 2.63 µM | Ki [2]: > 5 µM; Ki (CDK9/cyclin T1): 0.207 µM; Ki [3]: 0.287 µM
CCc1nn(-c2ccnc(Nc3cccc(S(N)(=O)=O)c3)n2)c2ncccc12 | 65.1 µM | 73.2 µM | –
Cn1nc(-c2ccnc(Nc3cccc(O)c3)n2)c2ccccc21 | 17.2 µM | 28.2 µM | –
Cn1nc(-c2ccnc(Nc3ccc(S(N)(=O)=O)cc3)n2)c2ccccc21 | 2.28 µM | 0.94 µM | Ki [2]: > 5 µM; Ki (CDK9/cyclin T1): 0.14 µM; Ki [3]: 0.096 µM
NS(=O)(=O)c1ccc(Nc2nccc(-n3ncc4ccccc43)n2)cc1 | 0.59 µM | 1.87 µM | Ki [2]: 0.328 µM; Ki (CDK9/cyclin T1): 0.091 µM; Ki [3]: 0.028 µM
COc1ccc(Nc2nc3ncccc3n2Cc2ccccc2)cc1 | 87.3 µM | 59.1 µM | –
Brc1cccc(Nc2nc3ncccc3n2Cc2ccccc2)c1 | 77.7 µM | 78.7 µM | –
CCCn1nc(-c2ccnc(Nc3ccc(S(N)(=O)=O)cc3)n2)c2ccccc21 | 6.74 µM | 0.59 µM | Ki [2]: > 5 µM; Ki (CDK9/cyclin T1): 0.176 µM; Ki [3]: 0.127 µM
CCn1nc(-c2ccnc(Nc3cccc(O)c3)n2)c2ccccc21 | 36.6 µM | 33.5 µM | –
CCCn1nc(-c2ccnc(Nc3cccc(S(N)(=O)=O)c3)n2)c2ccccc21 | 7.95 µM | 4.26 µM | Ki [2]: > 5 µM; Ki (CDK9/cyclin T1): 0.285 µM; Ki [3]: 0.945 µM
Clc1cccc(Nc2nc3ncccc3n2Cc2ccccc2)c1 | 36.3 µM | 43.5 µM | –
CCn1nc(-c2ccnc(Nc3ccc([N+](=O)[O-])cc3)n2)c2ccccc21 | 4.06 µM | 24 µM | –
Cn1nc(-c2ccnc(Nc3cccc(Cl)c3)n2)c2ccccc21 | 6.4 µM | 5.97 µM | –

SMILES | GI50 (HCT-116 [1]) | GI50 (MCF7) | further results
CCn1nc(-c2ccnc(Nc3cccc([N+](=O)[O-])c3)n2)c2ccccc21 | 2.82 µM | 2.31 µM | –
Cc1nn(-c2ccnc(Nc3ccc(S(N)(=O)=O)cc3)n2)c2ncccc12 | 8.84 µM | 8.64 µM | –
NS(=O)(=O)c1cccc(Nc2nccc(-n3ncc4cccnc43)n2)c1 | 14.6 µM | 6.93 µM | –
Cc1cccc(Nc2nccc(-c3nn(C)c4ccccc34)n2)c1 | 9.42 µM | 9.15 µM | –
Cc1nn(-c2ccnc(Nc3cccc(S(N)(=O)=O)c3)n2)c2ncccc12 | 24.8 µM | 19.9 µM | –
CCc1nn(-c2ccnc(Nc3ccc(S(N)(=O)=O)cc3)n2)c2ncccc12 | 6.34 µM | 0.88 µM | –
CCCn1nc(-c2ccnc(Nc3ccc(O)cc3)n2)c2ccccc21 | 5.45 µM | 3.34 µM | –
NS(=O)(=O)c1cccc(Nc2nccc(-n3ncc4ccccc43)n2)c1 | 0.75 µM | 5.56 µM | Activity (HCT-116 [4]): inactive; Ki [2]: > 5 µM; Activity (HCT-116 [5]): Active; Activity (HCT-116 [6]): Active; inhibition [7]: inactive; Activity (HCT-116 [8]): Active; Activity (HCT-116 [9]): Active; inhibition [10]: Active; Activity (HCT-116 [11]): inactive; Ki (CDK9/cyclin T1): 0.017 µM; Activity (HCT-116 [12]): Active; Ki [3]: 0.053 µM
Cn1nc(-c2ccnc(Nc3cccc(S(N)(=O)=O)c3)n2)c2ccccc21 | 1.98 µM | 2.27 µM | Ki [2]: > 5 µM; Ki (CDK9/cyclin T1): 0.098 µM; Ki [3]: 0.061 µM
O=[N+]([O-])c1cccc(Nc2nc3ncccc3n2Cc2ccccc2)c1 | 41.7 µM | 24.2 µM | –
Cc1ccc(Nc2nc3ncccc3n2Cc2ccccc2)cc1[N+](=O)[O-] | 40.4 µM | 27.8 µM | –
CCn1nc(-c2ccnc(Nc3ccc(O)cc3)n2)c2ccccc21 | 5.29 µM | 5.78 µM | –
c1ccc(Cn2c(Nc3ccccc3)nc3ncccc32)cc1 | 64.7 µM | 52.5 µM | –
Cn1nc(-c2ccnc(Nc3ccc([N+](=O)[O-])cc3)n2)c2ccccc21 | 8.22 µM | 11.8 µM | –
Cn1nc(-c2ccnc(Nc3ccc(O)cc3)n2)c2ccccc21 | 8.43 µM | 8.91 µM | –
NS(=O)(=O)c1cccc(Nc2nccc(-c3nn(Cc4cccnc4)c4ccccc34)n2)c1 | 8.28 µM | 5.27 µM | Ki [2]: > 5 µM; Ratio Ki [13]: 14; Ki (CDK9/cyclin T1): 0.314 µM; Ki [3]: 4.53 µM
Cn1nc(-c2ccnc(Nc3cccc([N+](=O)[O-])c3)n2)c2ccccc21 | 0.49 µM | 0.58 µM | –
NS(=O)(=O)c1ccc(Nc2nccc(-n3ncc4cccnc43)n2)cc1 | 8.04 µM | 7.02 µM | –
Oc1ccc(Nc2nc3ncccc3n2Cc2ccccc2)cc1 | 72.6 µM | 52.5 µM | –
